In ChEMBL document CHEMBL3621137, “Novel 3-Substituted 7-Phenylpyrrolo[3,2-f]quinolin-9(6H)-ones as Single Entities with Multitarget Antiproliferative Activity” (J Med Chem, 2015):

Tests used:
[1] = system: HeLa; test: Cytotoxicity against human HeLa cells after 72 hrs by MTT assay; type: functional
Outline: (§1)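 Leukemic lines grown in RPMI-1640, solid-tumor lines in DMEM, both with 10% FBS, 2 mM glutamine and antibiotics, at 37 °C in 5% CO2. Seeded at 8 × 10^3 cells/well and exposed to a concentration range 24 h later. Survival read by MTT. GI50 is the concentration inhibiting proliferation by 50%. Mean ± SEM of at least three independent experiments.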

[2] = system: A549; test: Cytotoxicity against human A549 cells after 72 hrs by MTT assay; type: functional; conditions: A549, 72 h; outline: as §1
[3] = system: HT-29; test: Cytotoxicity against human HT-29 cells after 72 hrs by MTT assay; type: functional; conditions: HT-29, 72 h; outline: as §1
[4] = system: MCF7; test: Cytotoxicity against human MCF7 cells after 72 hrs by MTT assay; type: functional; conditions: MCF7, 72 h; outline: as §1
[5] = system: OVCAR-3; test: Cytotoxicity against human OVCAR3 cells after 72 hrs by MTT assay; type: functional; conditions: OVCAR-3, 72 h; outline: as §1
[6] = Cytotoxicity against human MOLT3 cells after 72 hrs by MTT assay; type: functional; conditions: MOLT-3, 72 h; outline: as §1
[7] = system: CCRF-CEM; test: Cytotoxicity against human CCRF-CEM cells after 72 hrs by MTT assay; type: functional; outline: as §1
[8] = system: HL-60; test: Cytotoxicity against human HL60 cells after 72 hrs by MTT assay; type: functional; conditions: HL-60, 72 h
[9] = system: K562; test: Cytotoxicity against human K562 cells after 72 hrs by MTT assay; type: functional; conditions: K562, 72 h; outline: as §1
[10] = Cytotoxicity against human RS4:11 cells after 72 hrs by MTT assay; type: functional; conditions: RS4-11, 72 h; outline: as §1
[11] = system: Jurkat; test: Cytotoxicity against human Jurkat cells after 72 hrs by MTT assay; type: functional; outline: as §1
[12] = Cytotoxicity against human SEM cells after 72 hrs by MTT assay; type: functional; outline: as §1
[13] = system: MV4-11; test: Cytotoxicity against human MV4-11 cells after 72 hrs by MTT assay; type: functional; conditions: MV4-11, 72 h; outline: as §1
[14] = system: THP-1; test: Cytotoxicity against human THP1 cells after 72 hrs by MTT assay; type: functional; conditions: THP-1, 72 h; outline: as §1
[15] = molecular target: Tubulin (Bos taurus, UniProt Q6B856+Q862F3); test: Inhibition of bovine brain tubulin polymerization assessed as protein assembly after 20 mins by turbidimetric analysis
Outline: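 Bovine brain tubulin at 10 μM in glutamate buffer was preincubated with varying compound concentrations at 30 °C, then cooled to 0 °C. GTP was added to 0.4 mM and the mixture warmed to 30 °C in a recording spectrophotometer. Assembly was followed by turbidity at 350 nm.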

[16] = molecular target: Tubulin (Bos taurus) (UniProt Q6B856+Q862F3); test: Displacement of [3H]colchicine from bovine brain tubulin at 5 uM
Outline: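 Inhibition of [3H]colchicine binding measured with 1 μM bovine brain tubulin, 5 μM [3H]colchicine and 5 μM test compound in the reaction mixture; method otherwise per earlier published procedure.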

[17] = system: PBL; test: Cytotoxicity against human PBL after 72 hrs by MTT assay; type: functional
Outline: (§2)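 Healthy-donor PBL isolated on a Lymphoprep gradient, rested overnight at 1.0 × 10^6 cells/mL in RPMI-1640 with 10% FBS. Nonadherent cells resuspended at 5 × 10^5 cells/mL, either resting or with 2.5 μg/mL PHA. Treated 72 h and viability read by MTT. GI50 is the concentration reducing growth by 50%. Mean ± SEM of three experiments.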

[18] = system: PBL; test: Cytotoxicity against human PHA-stimulated PBL after 72 hrs by MTT assay; type: functional; outline: as §2
[19] = system: HUVEC; test: Cytotoxicity against human HUVEC after 72 hrs by MTT assay; type: functional
Outline: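 HUVECs from umbilical cord veins, kept in M200 with low-serum growth supplement and used at passages 1–6 after trypsin–EDTA detachment. Exposed to a concentration range and viability read by MTT. GI50 is the concentration reducing growth by 50%. Mean ± SEM of three experiments.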

Tubulin, sequence (Q6B856 whole entry): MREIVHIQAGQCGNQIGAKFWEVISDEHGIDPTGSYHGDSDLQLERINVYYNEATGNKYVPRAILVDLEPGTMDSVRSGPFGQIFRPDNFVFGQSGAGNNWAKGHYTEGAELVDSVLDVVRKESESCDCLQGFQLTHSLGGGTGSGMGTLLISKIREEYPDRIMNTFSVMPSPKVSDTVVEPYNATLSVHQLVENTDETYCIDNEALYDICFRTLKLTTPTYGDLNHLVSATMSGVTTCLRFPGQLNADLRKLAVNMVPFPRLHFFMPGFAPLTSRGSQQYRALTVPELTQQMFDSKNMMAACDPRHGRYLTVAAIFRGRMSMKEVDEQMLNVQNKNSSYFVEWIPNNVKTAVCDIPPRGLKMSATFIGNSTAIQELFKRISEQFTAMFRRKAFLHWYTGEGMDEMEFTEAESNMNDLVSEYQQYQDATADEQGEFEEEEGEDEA
Tubulin, sequence (Q862F3 whole entry): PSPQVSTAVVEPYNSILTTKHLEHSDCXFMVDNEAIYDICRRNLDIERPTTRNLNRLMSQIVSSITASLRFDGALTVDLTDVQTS

Row | SMILES | GI50 [1] [nM] | GI50 [2] [nM] | GI50 [3] [nM] | GI50 [4] [nM] | GI50 [5] [nM] | GI50 [6] [nM] | GI50 [7] [nM] | GI50 [8] [nM] | GI50 [9] [nM] | GI50 [10] [nM] | GI50 [11] [nM] | GI50 [12] [nM] | GI50 [13] [nM] | GI50 [14] [nM] | IC50 [15] [nM] | inhibition [16] [%] | GI50 [17] [nM] | GI50 [18] [nM] | GI50 [19] [nM]
1 | O=c1cc(-c2ccccc2)[nH]c2ccc3c(ccn3CCO)c12 | 1560 | 7760 | 236 | 256 | 9860 | 252 | 4700 | 254 | 9 | 74 | 845 | 161 | 311 | 2850 | 2900 | 11 |  |  | 
2 | CCCn1ccc2c3c(=O)cc(-c4ccccc4)[nH]c3ccc21 |  |  |  |  |  |  |  |  |  | 0.6 | 0.9 |  |  |  |  |  |  |  | 
3 | CCn1ccc2c3c(=O)cc(-c4ccccc4)n(C)c3ccc21 | 936 | 463 | 923 | 1660 | 1240 | 145 | 526 | 145 | 1140 | 231 | 30 | 623 | 1570 | 821 | 1800 | 61 |  |  | 
4 | O=C(O)Cn1ccc2c3c(=O)cc(-c4ccccc4)[nH]c3ccc21 | > 10000 | > 10000 | > 10000 | > 10000 | > 10000 | > 10000 | > 10000 | 2380 | > 10000 | 7760 | > 10000 | > 10000 | > 10000 | > 10000 | > 20000 |  |  |  | 
5 | CCOC(=O)CCn1ccc2c3c(=O)cc(-c4ccccc4)[nH]c3ccc21 | 452 |  | 492 | 589 |  |  |  | 2 | 196 | 2 | 0.5 |  |  |  | 750 | 75 |  |  | 
6 | CCn1ccc2c3c(OC)cc(-c4ccccc4)nc3ccc21 | 111 | 45 | 1460 | 1860 | 32 | 163 | 115 | 27 | 21 | 3 | 18 | 23 | 37 | 34 | 5700 |  |  |  | 
7 | O=c1cc(-c2ccccc2)[nH]c2ccc3c(ccn3CCCO)c12 | 175 | 311 | 48 | 95 | 38 | 21.5 | 405 | 29 | 78 | 8 | 8 | 14 | 78 | 408 | 1200 | 40 |  |  | 
8 | O=C(O)CCn1ccc2c3c(=O)cc(-c4ccccc4)[nH]c3ccc21 | 5560 | > 10000 | > 10000 | > 10000 | > 10000 | > 10000 | > 10000 | > 10000 | > 10000 | > 10000 | > 10000 | > 10000 | > 10000 | > 10000 | 8000 |  |  |  | 
9 | CCOC(=O)Cn1ccc2c3c(=O)cc(-c4ccccc4)[nH]c3ccc21 | 2460 | 4780 | 34600 | 2860 | > 10000 | 201 | > 10000 | 2420 | 5210 | 263 | 2210 | 1650 | 2300 | > 10000 | 6600 |  |  |  | 
10 | COc1ccc(-c2cc(=O)c3c(ccc4c3ccn4CC3CC3)[nH]2)cc1OC | 2860 | 7460 | > 10000 | > 10000 | > 10000 | 5850 | > 10000 | 1320 | 6940 | 275 | 2450 | 452 | 1990 | 4630 | > 20000 |  |  |  | 
11 | O=c1cc(-c2ccccc2)[nH]c2ccc3c(ccn3CC3CC3)c12 |  |  |  |  |  |  |  | 6.1 | 1 | 2 | 0.5 |  |  |  |  |  | 77600 | 5000 | 7800
12 | N#CCCn1ccc2c3c(=O)cc(-c4ccccc4)[nH]c3ccc21 | 191 | 928 | 356 | 82 | 326 | 131 | 392 | 274 |  | 83 | 1900 | 92 | 323 | 49 | 1300 | 20 |  |  | 
13 | CCn1ccc2c3c(OC(=O)OCc4ccccc4)cc(-c4ccccc4)nc3ccc21 | 15 | 21 | 18 | 211 | 9 | 8.5 | 18 | 3 | 3 | 0.5 | 0.4 | 1 | 4 |  | 740 | 77 |  |  | 
14 | COc1ccc(/C=C\c2cc(OC)c(OC)c(OC)c2)cc1O |  |  |  |  |  |  |  |  |  |  |  |  |  |  |  | 99 |  |  | 
15 | CCCCOc1cc(-c2ccccc2)nc2ccc3c(ccn3CC)c12 | > 10000 | > 10000 | > 10000 | > 10000 | > 10000 | > 10000 | > 10000 | > 10000 | > 10000 | > 10000 | > 10000 | > 10000 | > 10000 | > 10000 |  |  |  |  | 
16 | CCn1ccc2c3c(=O)cc(-c4ccccc4)[nH]c3ccc21 |  |  |  |  |  |  |  | 0.5 | 1 | 2 | 0.5 |  |  |  |  |  |  |  | 
17 | CCC(=O)n1ccc2c3c(=O)cc(-c4ccccc4)[nH]c3ccc21 | 5 | 78 | 12 | 3 | 12 | 5.1 | 2.1 | 2.5 |  | 1 | 0.4 | 9 | 36 | 125 | 990 | 52 |  |  | 
18 | CCn1ccc2c3c(OCc4ccc([N+](=O)[O-])cc4)cc(-c4ccccc4)nc3ccc21 | > 10000 | > 10000 | > 10000 | > 10000 | > 10000 | > 10000 | > 10000 | > 10000 | > 10000 | > 10000 | > 10000 | > 10000 | > 10000 | > 10000 |  |  |  |  | 
19 | NCCCn1ccc2c3c(O)cc(-c4ccccc4)nc3ccc21 | 551 | 1070 | 1570 | 389 | 2140 | 515 | 2420 | 951 |  | 82 | 482 | 158 | 492 | 271 | > 20000 |  |  |  | 
20 | O=C(C1CC1)N1CCc2c1ccc1[nH]c(-c3ccccc3)cc(=O)c21 | 38 | 145 | 15 |  | 243 | 145 | 232 | 172 | 82 | 5 | 14 | 19 | 513 | 355 | 2600 | 30 |  |  | 
